Results published in publication PMC6309585 (Investigational new drugs, 2018).

Experiments:
[1] = HPLC analysis of BaP organic and aqueous metabolites in plasma, colon and liver; format: in vivo, Apc^Min/+ mice; details: colon, RVT simultaneously or prior to BaP, compared to BaP alone
BaP-induced colon tumors [2] = details: orally administered RVT; mice exposed to BaP compared to BaP alone; cited from earlier work
[3] = Pharmacokinetics of BaP and RVT in plasma after oral gavage; format: in vivo, Apc^Min/+ mice; details: for half-life / Clearance (Cl) / Volume of distribution (Vd): plasma; for Clearance (Cl) / Volume of distribution (Vd): oral gavage, BaP 100 μg/kg bw, RVT 45 μg/kg bw, mean ± SE, n = 10
BaP-induced colon tumors [4] = test: BaP-induced colon tumors/adenomas; format: in vivo, Apc^Min/+ mice; details: RVT administration post BaP subchronic exposure; data not shown
DNA [5] = test: Oxidative DNA damage; format: in vivo, Apc^Min/+ mice; details: text: colon, Fig. 9B; RVT prior to and simultaneously with BaP; compared to BaP treatment only
CYP1B1 mRNA = CYP1B1 mRNA expression; format: in vivo, Apc^Min/+ mice; details: liver
GST [6] = test: GST activity in colon and liver; format: in vivo, Apc^Min/+ mice; details: liver; compared to BaP alone
Outline: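 Colon and liver protein from Apc^Min/+ mice was assayed for GST activity with a commercial kit. […] Tissues were collected 60 days after exposure; n = 10 per group.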

GST mRNA = GST mRNA expression; format: in vivo, Apc^Min/+ mice; details: compared to the no treatment group
GST [7] = test: Glutathione-S-transferase protein expression in colon and liver; format: in vivo, Apc^Min/+ mice; details: for GST protein expression: colon, RVT and BaP administered separately, compared to no treatment group; for Glutathione-S-transferase protein expression: liver, in comparison to control mice
Outline: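 Western blot of total colon and liver protein: 10% SDS–PAGE, transfer to PVDF, mouse anti-GST and rabbit anti-GAPDH antibodies, detection with IRDye680 anti-mouse and IRDye800 anti-rabbit secondaries. GST signal was normalized to GAPDH. […] Values are mean ± SE, n = 10.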

DNA [8] = test: BaP-DNA adducts by 32P-postlabeling and TLC in colon and liver; format: in vivo, Apc^Min/+ mice

## Oc1ccc(C=Cc2cc(O)cc(O)c2)cc1 [RVT, 3,5,4′-trihydroxystilbene]
[1]
  BaP aqueous metabolite levels: increases
  BaP organic metabolite concentrations: significantly decreased
BaP-induced colon tumors [2]
  Incidence, size and number of adenomas formed in the colon: decrease
[3]; male, ApcMin/+, mouse, po
  half-life: 1 ± 0.011 h
[3]
  Clearance (Cl): 1.9 ± 0.14 mL/day/kg
  Volume of distribution (Vd): 0.00044 ± 5e-05 L/kg
BaP-induced colon tumors [4]
  Reversal of BaP-induced carcinogenic effects (tumor count and size): failed to reverse
DNA [5]
  Base pair damage (apurinic/apyrimidinic sites): significant reduction
CYP1B1 mRNA
  CYP1B1 mRNA expression: feeble expression
GST [6]
  GST activity: no significant changes
GST mRNA; liver, RVT either simultaneously or prior to BaP treatment
  GST mRNA expression: increase
GST [7]
  GST protein expression: increased
  Glutathione-S-transferase protein expression: significantly decreased
DNA [8]
  Stable BaP-DNA adduct concentrations: reduced

## c1ccc2c(c1)cc1ccc3cccc4ccc2c1c34 [BaP, Benzo(a)pyrene]
[3]; male, ApcMin/+, mouse, in vivo, po
  Elimination rate (Kd): 0.17 ± 0.06 h
[3]; male, ApcMin/+, mouse, po
  half-life: 1.8 ± 0.018 h
[3]
  Clearance (Cl): 2.4 ± 0.24 mL/day/kg
  Volume of distribution (Vd): 0.00058 ± 4.5e-05 L/kg
GST mRNA; colon
  Decrease in GST mRNA expression: 50%
GST [7]
  GST protein expression: increased
  Glutathione-S-transferase protein expression: significantly decreased
